GAA850 FXN act: increases GAA850 frataxin promoter reporter activity; HEK293 lucGAA850 FXN promoter luciferase reporter, 24 h; percent of 10 µM SAHA response; activation, % at 6 µM; 360,000 tested, 0.56% active;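 active = activation above the average of all compounds screened plus 3 SD, cutoff fixed separately per campaign, cut at about 7.5% in these data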
m5-HT2A agonist: agonists of mouse serotonin 5-HT2A receptor (HTR2A) | AID 624169 | CHO-K1 mHTR2A beta-arrestin complementation, luminescence; percent of 30 µM serotonin response | 360,000 tested, 0.66% active | P35363 | activation, % at 7.6 µM;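 active = activation above a run cutoff, the mean activation of all tested compounds plus 3 SD, cut at about 14% in these data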
Target sequence (P35363 whole entry, looked up): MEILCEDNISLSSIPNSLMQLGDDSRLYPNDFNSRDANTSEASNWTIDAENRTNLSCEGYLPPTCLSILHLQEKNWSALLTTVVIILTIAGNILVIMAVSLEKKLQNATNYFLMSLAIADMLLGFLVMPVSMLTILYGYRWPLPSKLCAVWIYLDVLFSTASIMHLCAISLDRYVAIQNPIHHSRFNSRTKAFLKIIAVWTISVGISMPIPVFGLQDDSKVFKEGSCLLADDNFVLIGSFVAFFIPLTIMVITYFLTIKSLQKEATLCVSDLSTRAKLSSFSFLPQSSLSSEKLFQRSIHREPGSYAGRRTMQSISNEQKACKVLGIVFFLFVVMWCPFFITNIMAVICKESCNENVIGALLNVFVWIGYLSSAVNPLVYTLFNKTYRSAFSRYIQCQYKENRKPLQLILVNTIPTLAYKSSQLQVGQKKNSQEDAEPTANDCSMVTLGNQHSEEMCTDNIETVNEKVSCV
AHR activator: activators of human aryl hydrocarbon receptor | P35869 | AHR-responsive luciferase reporter cells, luminescence | activation, % at 5 µM | 320,000 tested, 2.5% active | AID 2796; in the data active = activation above about 47%
MC4R antagonist: human MC4R antagonism in cAMP assay; P32245; MC4R-expressing cells, MTII-stimulated cAMP, LANCE TR-FRET; inhibition, % at 6.5 µM; 360,000 tested, 0.48% active;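 active = inhibition above its plate's cutoff, the mean of tested wells on that plate plus 3 SD, cut at about 29% in these data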
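Material: U2OS-MC4R stable cell line | Reagent: Melanotan II challenge after compound preincubation | Doses: One concentration, 6.5 µM nominal | Incubation: 30-min compound preincubation, 1-h Melanotan II challenge, 1-h detection, room temperature | Signal: TR-FRET cAMP assay | Replicates: One well per compound, no replicates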
MC4R barr agon: activates human MC4R beta-arrestin recruitment | AID 540308 | activation, % at 8.9 µM | P32245 | U2OS MC4R beta-arrestin complementation, luminescence; percent of melanotan II response, DMSO zero | 360,000 tested, 0.98% active;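 active = activation above a per-plate cutoff, the mean activation of sample wells on that plate plus 3 SD, cut at about 8% in these data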
U2OS cAMP counter: counter-screen for MC4R antagonists: nonselective cAMP signaling inhibitors. shares compounds with MC4R antagonist. parental U2OS, forskolin cAMP, LANCE TR-FRET. 1,600 tested, 26% active. inhibition, % at 6.5 µM. AID 602193;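 active = mean inhibition over triplicates above the low-control well mean plus 3 SD, set per campaign, cut at about 13% in these data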;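 note: signal is single emission at 671 nm which falls as cellular cAMP rises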
MC4R antag conf: human MC4R cAMP antagonism confirmation. AID 602195. inhibition, % at 6.5 µM. 1,600 tested, 27% active. shares compounds with MC4R antagonist. MC4R-expressing cells, MTII-stimulated cAMP, TR-FRET; in the data active = inhibition above about 29%
Hits are given with their value; . = inactive; / = no result given. Most compounds without a hit are left out; they make up all but 4.7% or so of the library.

SMILES | GAA850 FXN act | m5-HT2A agonist | AHR activator | MC4R antagonist | MC4R barr agon | U2OS cAMP counter | MC4R antag conf
CC1(C)CC[C@]2(C(=O)O)CC[C@]3(C)C(=CC[C@@H]4[C@@]5(C)CC[C@H](O[C@@H]6O[C@H](C(=O)O)[C@@H](O)[C@H](O[C@@H]7OC[C@H](O)[C@H](O)[C@H]7O)[C@H]6O)C(C)(C)[C@@H]5CC[C@]43C)[C@@H]2C1 | . | . | . | 110.6 | . | 35.5 | .
Cc1ccc(-n2c(SCC(=O)O)nc3sc4c(c3c2=O)CCCC4)cc1 | . | . | . | . | . | / | /
Cc1ccc(Nc2[nH]c(=O)c3ccccc3c2C(=O)c2ccccc2)cc1 | / | / | . | / | / | / | /
CC(NC(=O)COC(=O)CNS(=O)(=O)/C=C/c1ccccc1)c1ccccc1 (stereo not given) | . | . | . | 30 | . | . | .
Cc1ccc2c(c1)N(Cc1cccc(Cl)c1)C(=O)c1cccnc1O2 | . | . | . | 39 | . | . | .
CC1CCCCC1N(C)C1CCN(C(=O)CNC(=O)/C=C/c2cccc(Cl)c2)CC1 (stereo not given) | . | . | . | . | . | / | /
CSc1nnc(-c2ccccc2SC)o1 | . | . | . | . | . | / | /
Cc1cc(NC(=O)c2c(-c3c(F)cccc3Cl)noc2C)no1 | . | . | . | . | . | / | /
COc1ccc(COn2c(=O)c(C)[n+]([O-])c3ccccc32)cc1OC | . | . | . | . | . | / | /
CCc1nc2ccc(C(=O)NC(C)(C)C)cn2c1N(CC)Cc1cccc(Br)c1 | . | . | / | . | . | / | /
CC1(C)CC(=O)C2=C(C1)OC1=C(C(=O)CC(C)(C)C1)C2c1ccc(O)cc1O | . | . | . | 74 | . | 50 | 52
CN(C)CCCN1C(=O)C(O)=C(C(=O)c2cc3ccccc3o2)C1c1ccccn1 (stereo not given) | . | . | / | 33 | . | . | .
Cc1nc2ccc(Br)cc2c(-c2ccccc2)c1C(=O)O | . | . | . | 35.5 | . | 48.5 | 96.2
CC#CC[N+](C)(C)CCCCCCCC | . | . | . | . | . | / | /
COc1ccc(CC(=O)Oc2ccc(F)c(F)c2)cc1S(=O)(=O)N1CCOCC1 | . | . | . | 35 | . | . | .
CCCCNC(=O)C1(C)CCCCCN1Cc1cccc2c(OC)cc(C(=O)OCC)cc12 (stereo not given) | . | . | / | 30 | . | . | .
C=C1CC(COc2ccc3c(C)c(Cl)c(=O)oc3c2)(c2ccccc2)OC1=O (stereo not given) | . | . | / | . | . | / | /
CC(=O)Nc1c(C(=O)O)oc2ccccc12 | . | . | . | . | . | / | /
Cc1cc(O)c(C2=Nc3ccccc3SC(c3ccc(Cl)cc3)C2)c(=O)o1 (stereo not given) | . | . | . | 31 | . | . | .
CC1(C)Cc2cccc(OCC(=O)OCC(=O)Nc3ccc(S(N)(=O)=O)cc3)c2O1 | . | . | / | . | . | / | /
COc1cccc(N2CCN(c3ncnc4c3[nH]c3ccc(F)cc34)CC2C)c1 (stereo not given) | . | 32 | . | 40 | 22 | 26 | 51
COc1cc(-c2cc3nc4ccccc4n3c(N)c2C#N)cc(OC)c1OC | . | . | . | . | . | / | /
NC(N)=NS(=O)(=O)c1ccc(N/C=C\C(=O)c2ccncc2)cc1 | . | . | . | 31 | . | . | .
CC(C)C1Cc2ccccc2-c2[nH]c(=S)[nH]c(=O)c21 (stereo not given) | . | . | . | 36.5 | . | 20.8 | 48.3
COC(=O)[C@H](Cc1c[nH]c2ccccc12)NC(=O)NCc1ccc(OC)cc1 | . | . | . | 37 | . | . | .
O=C(COC(=O)CNC(=O)c1cccc([N+](=O)[O-])c1)Nc1nc2ccccc2s1 | . | . | . | 31 | . | . | .
CC(C)COC(=O)N1CCCC(c2cc(C(=O)Nc3ccccc3Cl)no2)C1 (stereo not given) | . | . | / | . | . | / | /
COc1ccc2c(C)cc(=O)[nH]c2c1 | . | . | . | . | . | / | /
Nc1c(-c2ccccc2)cnn1-c1ccccc1 | . | . | . | . | . | / | /
COc1ccc(/C=C(\C#N)C(=O)Nc2cccc3ncccc23)cc1OC | . | . | . | 30.7 | . | . | .

Compound activity deposited in PubChem by The Scripps Research Institute Molecular Screening Center.
